Laboratory results from ChEMBL document CHEMBL3286182, “4-aminoquinolone piperidine amides: noncovalent inhibitors of DprE1 with long residence time and potent antimycobacterial activity” (J Med Chem, 2014).
Converted amounts (≈) assume the structure as drawn. The source made the active and inactive calls. No cut-off for these calls is given here.

Columns and labels:
[1] = system: Mycolicibacterium smegmatis; experiment: Ratio of IC50 for Mycobacterium smegmatis DprE1 Y321H mutant to IC50 for Mycobacterium smegmatis recombinant wild type DprE1
Method in brief: (§1)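 Recombinant M. smegmatis DprE1 (thioredoxin-6His fusion), wild type or Y321H, 75 nM. Enzyme was preincubated 30 min in FAD assay mix: 50 mM glycylglycine pH 8.5, 200 mM potassium glutamate, 10 μM FAD, 0.002% Brij-35, 2% DMSO. Reaction was started with 300 μM farnesylphosphoryl-β-D-ribofuranose, 0.01 mg/mL HRP and 50 μM amplex red at 25 °C.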

[2] = Initial plasma concentration in Wistar rat at 2 mg/kg, iv; type: ADME, organism-based; parameters: dose 2 mg/kg, route intravenous
Method in brief: (§2)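 Male Wistar rats given a single dose, 2 mg/kg intravenously or 10 mg/kg orally. Plasma concentration followed over time, n = 2 per compound. Parameters taken from the plasma curves: C0 (iv), Cmax (oral), AUC0−∞, elimination half-life, plasma clearance, Vss and oral bioavailability.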

[3] = system: Mycolicibacterium smegmatis; experiment: Binding affinity to Mycobacterium smegmatis recombinant DprE1 assessed as residence time
Method in brief: (§3)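 Progress curves (fluorescence vs time) recorded at several inhibitor concentrations with 75 nM Msm DprE1 in the FAD/HRP/Amplex Red coupled assay, pH 8.5, 25 °C. A single-step reversible slow-binding model was fitted globally, with vs and vi fitted per concentration and koff and Kiapp shared. Half-life and residence time were derived from koff.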

[4] = target: Voltage-gated inwardly rectifying potassium channel KCNH2 (Homo sapiens, UniProt Q12809); experiment: Inhibition of human ERG by medium-throughput electrophysiology
Voltage-gated inwardly rectifying potassium channel KCNH2, sequence (Q12809 whole entry): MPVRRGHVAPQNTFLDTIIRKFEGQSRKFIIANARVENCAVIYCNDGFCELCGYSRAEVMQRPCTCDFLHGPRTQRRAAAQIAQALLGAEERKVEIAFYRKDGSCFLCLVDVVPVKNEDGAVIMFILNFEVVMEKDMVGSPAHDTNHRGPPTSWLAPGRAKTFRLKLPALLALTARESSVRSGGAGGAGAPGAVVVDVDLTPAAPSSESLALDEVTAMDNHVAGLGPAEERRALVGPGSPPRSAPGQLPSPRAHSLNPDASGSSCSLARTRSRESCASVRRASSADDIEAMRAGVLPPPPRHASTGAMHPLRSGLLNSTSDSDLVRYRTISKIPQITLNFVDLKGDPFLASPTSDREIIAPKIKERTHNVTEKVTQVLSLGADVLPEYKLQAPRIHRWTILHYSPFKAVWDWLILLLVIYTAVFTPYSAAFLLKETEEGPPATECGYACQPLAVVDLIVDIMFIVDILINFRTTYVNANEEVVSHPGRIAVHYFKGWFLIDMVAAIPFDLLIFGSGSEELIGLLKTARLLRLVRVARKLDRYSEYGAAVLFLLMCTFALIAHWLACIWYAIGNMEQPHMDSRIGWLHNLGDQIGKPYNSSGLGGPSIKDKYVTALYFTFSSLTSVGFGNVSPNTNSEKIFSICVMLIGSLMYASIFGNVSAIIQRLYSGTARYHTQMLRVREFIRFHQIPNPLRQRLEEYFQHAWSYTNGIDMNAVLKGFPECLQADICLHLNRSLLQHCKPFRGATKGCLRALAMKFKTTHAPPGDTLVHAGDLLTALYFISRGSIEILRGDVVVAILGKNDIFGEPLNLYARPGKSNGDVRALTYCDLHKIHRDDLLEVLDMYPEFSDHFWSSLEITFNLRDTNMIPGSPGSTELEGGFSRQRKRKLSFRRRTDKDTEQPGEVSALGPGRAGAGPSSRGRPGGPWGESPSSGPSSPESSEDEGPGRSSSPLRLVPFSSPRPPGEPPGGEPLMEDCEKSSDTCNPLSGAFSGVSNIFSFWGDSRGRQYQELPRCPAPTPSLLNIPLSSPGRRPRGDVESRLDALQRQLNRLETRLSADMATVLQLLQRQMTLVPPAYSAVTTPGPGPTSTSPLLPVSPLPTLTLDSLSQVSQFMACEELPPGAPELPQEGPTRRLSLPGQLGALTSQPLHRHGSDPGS

[5] = Intrinsic clearance in rat cryopreserved hepatocytes assessed per 10^6 cells at 1 uM up to 120 mins by LC-MS/MS analysis; type: ADME, cell-based, Hepatocyte; settings: read-out: CLH
[6] = Cmax in Wistar rat at 10 mg/kg, po; type: ADME, organism-based; parameters: dose 10 mg/kg, route oral; settings: in vivo; method in brief: as §2
[7] = system: Escherichia coli; experiment: Antimicrobial activity against Escherichia coli ARC524 at 100 uM; type: functional, organism-based
Method in brief: (§4)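 Nonmycobacterial panel of Candida albicans, Gram-negative and Gram-positive pathogens.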

[8] = Volume of distribution at steady state in Wistar rat at 2 mg/kg, iv; type: ADME, organism-based; parameters: dose 2 mg/kg, route intravenous; settings: in vivo, read-out: Vdss; method in brief: as §2
[9] = Inhibition of Mycobacterium smegmatis DprE1 Y321H mutant using farnesylphosphoryl-beta-D-ribofuranose as substrate assessed as conversion of amplex red to resorufin after 30 mins; parameters: species or system Mycolicibacterium smegmatis; method in brief: as §1
[10] = system: Pseudomonas aeruginosa; experiment: Antimicrobial activity against Pseudomonas aeruginosa ARC546 at 100 uM; type: functional, organism-based; method in brief: as §4
[11] = AUC (0 to infinity) in Wistar rat at 2 mg/kg, iv; type: ADME, organism-based; parameters: dose 2 mg/kg, route intravenous, time infinity; settings: plasma; method in brief: as §2
[12] = Intrinsic clearance in human liver microsomes at 1 uM up to 30 mins by LC-MS/MS analysis; type: ADME; settings: read-out: CLH
[13] = Solubility of the compound in 0.1 M phosphate buffer at pH 7.4 after 24 hrs by UV and MS analysis; type: physicochemical
[14] = Cytotoxicity against human A549 cells after 72 hrs by resazurin based fluorescence assay; type: cell-based; settings: read-out: MIC
Method in brief: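 Cytotoxicity read as MMIC, the MIC on the A549 cell line.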

[15] = system: Haemophilus influenzae; experiment: Antimicrobial activity against Haemophilus influenzae ARC446 at 100 uM; type: functional, organism-based; method in brief: as §4
[16] = system: Pseudomonas aeruginosa; experiment: Antimicrobial activity against Pseudomonas aeruginosa ARC545 at 100 uM; type: functional, organism-based; method in brief: as §4
[17] = system: Mycobacterium tuberculosis; experiment: Antimycobacterial activity against Mycobacterium tuberculosis H37Rv after 5 days by standard microdilution method; type: functional; settings: 120 h
[18] = system: Staphylococcus aureus; experiment: Antimicrobial activity against Staphylococcus aureus ARC517 at 100 uM; type: functional, organism-based; method in brief: as §4
[19] = Permeability of the compound from basolateral to apical side in human Caco2 cells; type: ADME, cell-based; settings: Caco-2, read-out: permeability
[20] = Fraction unbound in human plasma at 20 uM after 18 hrs by equilibrium dialysis method; type: ADME, cell-free
[21] = system: Mycobacterium tuberculosis; experiment: Bactericidal activity against Mycobacterium tuberculosis H37Rv after 3 days relative to control; type: functional
[22] = system: Haemophilus influenzae; experiment: Antimicrobial activity against Haemophilus influenzae ARC158 at 100 uM; type: functional, organism-based; method in brief: as §4
[23] = system: Mycolicibacterium smegmatis; experiment: Binding affinity to Mycobacterium smegmatis recombinant DprE1 assessed as half life; method in brief: as §3
[24] = Permeability of the compound from apical to basolateral side in human Caco2 cells; type: ADME, cell-based; settings: Caco-2, read-out: permeability
[25] = system: Klebsiella pneumoniae; experiment: Antimicrobial activity against Klebsiella pneumoniae ARC1865 at 100 uM; type: functional, organism-based; method in brief: as §4
[26] = system: Candida albicans; experiment: Antimicrobial activity against Candida albicans ARC527 at 100 uM; type: functional, organism-based; method in brief: as §4
[27] = Elimination half life in Wistar rat at 10 mg/kg, po; type: ADME, organism-based; parameters: dose 10 mg/kg, route oral; settings: in vivo, read-out: beta t1/2 (converted); method in brief: as §2
[28] = system: Mycolicibacterium smegmatis; experiment: Antimicrobial activity against Mycobacterium smegmatis mc2155 at 100 uM; type: functional, organism-based; settings: str. MC2 155
[29] = Octanol-water partition coefficient, log D of the compound by shake-flask method; type: physicochemical
[30] = system: Mycobacterium tuberculosis; experiment: Antimycobacterial activity against Mycobacterium tuberculosis H37Rv under hypoxic condition after 6 days by resazurin assay; type: functional; settings: 144 h
[31] = system: Mycobacterium tuberculosis; experiment: Antimycobacterial activity against Mycobacterium tuberculosis H37Rv at >MIC after 21 to 28 days; type: functional
[32] = system: Mycolicibacterium smegmatis; experiment: Binding affinity to Mycobacterium smegmatis recombinant DprE1 assessed as dissociation constant; method in brief: as §3
[33] = system: Mycobacterium tuberculosis; experiment: Antimycobacterial activity against Mycobacterium tuberculosis over expressing PimA after 5 days by standard microdilution method; type: functional; settings: 120 h
[34] = Elimination half life in Wistar rat at 2 mg/kg, iv; type: ADME, organism-based; parameters: dose 2 mg/kg, route intravenous; settings: in vivo, read-out: beta t1/2 (converted); method in brief: as §2
[35] = Clearance in Wistar rat at 2 mg/kg, iv; type: ADME, organism-based; parameters: dose 2 mg/kg, route intravenous; settings: in vivo; method in brief: as §2
[36] = system: Mycobacterium tuberculosis; experiment: Antimycobacterial activity against Mycobacterium tuberculosis over expressing DprE1 after 5 days by standard microdilution method; type: functional; settings: 120 h
[37] = system: Mycobacterium tuberculosis; experiment: Bactericidal activity against Mycobacterium tuberculosis H37Rv after 7 days relative to control; type: functional
[38] = system: Mycobacterium tuberculosis; experiment: Antimycobacterial activity against Mycobacterium tuberculosis over expressing TopA after 5 days by standard microdilution method; type: functional; settings: 120 h
[39] = system: Streptococcus pneumoniae; experiment: Antimicrobial activity against Streptococcus pneumoniae ARC548 at 100 uM; type: functional, organism-based; method in brief: as §4
[40] = system: Mycolicibacterium smegmatis; experiment: Antimicrobial activity against Mycobacterium smegmatis ATCC 607 at 100 uM; type: functional, organism-based
[41] = Oral bioavailability in Wistar rat at 10 mg/kg; type: ADME, organism-based; settings: in vivo; method in brief: as §2
[42] = AUC (0 to infinity) in Wistar rat at 10 mg/kg, po; type: ADME, organism-based; parameters: time infinity, dose 10 mg/kg, route oral; settings: plasma; method in brief: as §2
[43] = system: Mycobacterium tuberculosis; experiment: Antimycobacterial activity against Mycobacterium tuberculosis over expressing InhA after 5 days by standard microdilution method; type: functional; settings: 120 h
[44] = system: Escherichia coli; experiment: Antimicrobial activity against Escherichia coli ARC523 at 100 uM; type: functional, organism-based; method in brief: as §4
[45] = Inhibition of Mycobacterium smegmatis recombinant DprE1 using farnesylphosphoryl-beta-D-ribofuranose as substrate assessed as conversion of amplex red to resorufin after 30 mins; parameters: species or system Mycolicibacterium smegmatis
Method in brief: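 Msm DprE1 (thioredoxin-6His fusion of Msm Rv3790) at 75 nM, preincubated 30 min with 10 μM FAD. Buffer: 50 mM glycylglycine pH 8.5, 200 mM potassium glutamate, 0.002% Brij-35, 2% DMSO, 25 °C. Started with 300 μM farnesylphosphoryl-β-D-ribofuranose, 0.01 mg/mL HRP and 50 μM Amplex Red.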

In the case of `Cn1ncc(C(=O)N2CCC(Nc3cc(=O)[nH]c4cc(F)c(F)cc34)CC2)c1Cl`, the fold change (FC) [1] is reported as over 143, the C0 [2] is reported as 4.9 µM and the TIME [3] is reported as 2.53 h. It also gave an IC50 [4] of over 100 µM, a hepatocyte CLint at 1 µM [5] of 2.4 µL/min/1e6 cells and a Cmax [6] of 0.02 µM. The Activity [7] was “inactive”, the Vd [8] was 0.9 L/kg and the IC50 [9] was over 10 µM. The Activity [10] was “inactive”, the AUC(0-inf) [11] was 1200 nM·h and the microsomal CLint at 1 µM [12] was 12.5 µL/min/mg. The solubility at 24 h [13] was 26 µM (≈ 11 µg/mL), the MCC at 72 h [14] was over 100 µM and the Activity [15] was “inactive”. For the same molecule, the Activity [16] was “inactive”, the MIC [17] was 0.4 µM (≈ 0.169 µg/mL) and the Activity [18] was “inactive”. The Papp B→A [19] was 110 nm/s, the fraction unbound at 18 h, 20 µM [20] was 0.4 and the LCK [21] was 3. The Activity [22] was “inactive”, the T1/2 [23] was 1.75 h and the Papp A→B [24] was 2 nm/s. The Activity [25] was “inactive”, the Activity [26] was “inactive” and the half-life [27] was 1.1 h. The Activity [28] was “inactive”, the logD [29] was 2.2 and the IC80 [30] was over 100 µM. For the same molecule, the MBC [31] was 0.8 µM (≈ 0.337 µg/mL), the Kdiss [32] was 0.00011 s⁻¹ and the MIC [33] was 0.4 µM (≈ 0.169 µg/mL). It also gave a half-life [34] of 0.5 h, a clearance [35] of 2.06 L/h/kg and an MIC [36] of over 50 µM. The LCK [37] was 4, the MIC [38] was 0.4 µM (≈ 0.169 µg/mL) and the Activity [39] was “inactive”. For the same molecule, the Activity [40] was “inactive”, the bioavailability [41] was 0.3% and the AUC(0-inf) [42] was 40 nM·h. For the same molecule, the MIC [43] was 0.4 µM (≈ 0.169 µg/mL), the Activity [44] was “inactive” and the IC50 [45] was 0.006 µM.
